For experiment [1], the system named is RAW264.7. The experiment can be described thus: Inhibition of LPS-induced nitric oxide production in mouse RAW264.7 cells assessed as nitrite accumulation after 20 hrs. The class given is functional, cell-based. To be noted: RAW264.7, 20 h. A digest of the protocol: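 RAW 264.7 macrophages grown in DMEM with 10% FBS and penicillin-streptomycin at 37 °C, 5% CO2. Plated at 5 × 10⁵ cells/mL in phenol-red-free 10% FBS-DMEM for 24 h, then PBS-washed, refreshed, and given 1 μg/mL LPS ± samples for 20 h. Nitrite in supernatant measured by Griess reaction at 540 nm against a sodium nitrite standard. Inhibition calculated versus vehicle control; IC50 by nonlinear regression. L-NMMA positive control.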

The subject of experiment [2] is RAW264.7. The experiment is described as follows: Cytotoxicity against mouse RAW264.7 cells by MTT assay. The class given is cell-based. For orientation: Formazan colour is commonly taken as a measure of viable cells.
Experiment [3] deals with RAW264.7. The experiment can be described thus: Selectivity index, ratio of CC50 for mouse RAW264.7 cells to IC50 for nitric oxide production in mouse RAW264.7 cells. The class given is functional.

The results in this text go back to ChEMBL document CHEMBL1157343, “Prenylated flavonoids from the heartwood of Artocarpus communis with inhibitory activity on lipopolysaccharide-induced nitric oxide production” (J Nat Prod, 2006).

The structures appear in SMILES notation.

The IC50 is the point on the concentration scale where inhibition reaches its midpoint.

With `CC(C)=CCc1c(O)ccc2c1O[C@H](c1ccc(O)cc1O)CC2=O`, the IC50 in the experiment with RAW264.7 [1] was 12.3 µM; with RAW264.7 [2] it was 47.9 µM. For the same compound, in the experiment with RAW264.7 [3], the “Ratio CC50/IC50” value was 3.9.
The matching figures for `CC1(C)C=Cc2c(ccc(C(=O)/C=C/c3ccc(O)cc3O)c2O)O1`: 18.8 µM, 59.2 µM and 3.1.
As for `COc1cc2oc3c(c(=O)c2c(O)c1/C=C/C(C)C)C(C=C(C)C)Oc1cc(O)ccc1-3` (stereo not drawn), the values for the concentration for half-maximal inhibition (IC50) with RAW264.7 [1] and with RAW264.7 [2] were above 60 µM and 46.1 µM, respectively. The “Ratio CC50/IC50” value in the experiment on RAW264.7 [3] was below 0.8.
As for `COc1cc2oc(-c3ccc(O)cc3O)c(CC=C(C)C)c(=O)c2c(O)c1/C=C/C(C)C` [ARTOCARPIN], the IC50 in the experiment with RAW264.7 [1] worked out at 18.7 µM; in the experiment with RAW264.7 [2], 45.3 µM. In addition, the “Ratio CC50/IC50” value with RAW264.7 [3] came to 2.4.
On to `CC(C)=CC1Oc2cc(O)ccc2-c2oc3cc4c(c(O)c3c(=O)c21)C=CC(C)(C)O4` (stereo not drawn) [CUDRAFLAVONE A], for which the IC50 with RAW264.7 [1] and in the experiment on RAW264.7 [2] was 42.1 µM in each case. In addition, the “Ratio CC50/IC50” value in the experiment with RAW264.7 [3] was determined as 1.
In the case of `CC(C)=CCc1c(O)cc2oc(-c3ccc(O)cc3O)c(CC=C(C)C)c(=O)c2c1O` [CUDRAFLAVONE C], the IC50 with RAW264.7 [1] is 52.3 µM; in the experiment on RAW264.7 [2], 59.2 µM. For the same compound, the “Ratio CC50/IC50” value with RAW264.7 [3] turned out to be 1.1.
The matching figures for `C/C(=C/Cc1c(O)ccc(C(=O)/C=C/c2ccc(O)cc2)c1O)COC(=O)/C=C/c1ccc(O)cc1` [GEMICHALCONE B]: 9.3 µM, 35.1 µM and 3.8.
Turning to `COc1cc(/C=C/C(=O)OC/C(C)=C\Cc2c(O)ccc(C(=O)/C=C/c3ccc(O)cc3O)c2O)ccc1O` [GEMICHALCONES C], the IC50 is 23.9 µM in the experiment on RAW264.7 [1] and 37.6 µM with RAW264.7 [2]. Besides, the “Ratio CC50/IC50” value in the experiment with RAW264.7 [3] is 1.6.
On to `CC(C)=CCc1c(O)ccc(C(=O)/C=C/c2ccc(O)cc2)c1O` [ISOBAVACHALCONE], for which the IC50 stood at 6.4 µM with RAW264.7 [1] and 16.4 µM with RAW264.7 [2]. Besides, the “Ratio CC50/IC50” value with RAW264.7 [3] is on record as 2.6.
Consider `CC(C)=CCc1c(O)ccc(C(=O)/C=C/c2ccc(O)cc2O)c1O` [MORACHALCONE A], for which the IC50 in the experiment with RAW264.7 [1] worked out at 16.4 µM; with RAW264.7 [2] it was 58 µM. Also, in the experiment with RAW264.7 [3], the “Ratio CC50/IC50” value was found to be 3.5.
The matching figures for `CNC(=N)NCCC[C@H](N)C(=O)O` [TILARGININE]: 19.2 µM, above 50 µM and above 2.6.
